Bioassay records deposited in PubChem BioAssay by Broad Institute.
In the library only some 2.2% were active in any assay of this set; here they are far more common.
dFosB act-1: mouse delta FosB homodimer activation. P13346. purified delta FosB, TAMRA-CDK5 oligo fluorescence polarization; percent of positive-control signal above neutral wells. activation, % at 25 µM. hit rate 0.99% among 340,000. AID 493131;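 active = mean activation above about 17%, with every replicate also reaching it, limit read from the data, passing the limit was not always enough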
FGF22 binding: binders of recombinant human FGF22 by thermal shift; Q9HCT0; SYPRO orange fluorescence; percent of sucrose octasulfate shift, DMSO zero; activity (Tm shift, normalised), % at 9.99 µM; hit rate 1.5% among 340,000; AID 651658;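 active = mean Tm shift, scaled 0 neutral to 100 positive control, at about 1.3% or above, every replicate too, limit read from the data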
Target sequence (Q9HCT0 whole entry, looked up): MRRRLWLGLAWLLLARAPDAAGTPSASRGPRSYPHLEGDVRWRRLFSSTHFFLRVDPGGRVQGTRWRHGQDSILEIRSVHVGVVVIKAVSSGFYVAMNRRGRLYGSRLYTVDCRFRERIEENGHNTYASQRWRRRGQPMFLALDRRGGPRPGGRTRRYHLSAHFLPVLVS
S100A4 MyoIIA: inhibitors of human S100A4 binding to myosin IIA peptide; P26447; S100A4/TAMRA-MyoIIA peptide fluorescence polarization; inhibition, % at 10.7 µM; hit rate 0.14% among 360,000; AID 652163;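 active = mean inhibition of at least 70% across replicates, with every replicate also reaching that level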
Target sequence (P26447 whole entry, looked up): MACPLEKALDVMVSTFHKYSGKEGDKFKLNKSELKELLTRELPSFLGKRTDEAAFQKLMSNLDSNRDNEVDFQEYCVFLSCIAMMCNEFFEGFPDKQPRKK
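Material: S100A4 monomer (human). Medium: Calcium-containing HEPES buffer, pH 7.2. Probe or stimulus: labelled myosin peptide probe, 5 nM. Compound dosing: one concentration per compound. Timing: polarization read 5 min after assay mix addition, stable 5–60 min. Benchmarks: DMSO as neutral control, TFP as positive control.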
CFTR F508del cor: correctors of CFTR F508del function in bronchial epithelial cells; activity (quench increase), % at 7.58 µM; hit rate 0.36% among 350,000; CFBE cells, YFP halide quenching; stimulated with forskolin plus potentiator P3; % fluorescence drop versus neutral controls; AID 720511;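 active = mean added fluorescence quench of at least 8% versus neutral control, with both replicates also reaching 8%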;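 also: cells transiently co-express mutant CFTR-F508del with the halide-sensitive YFP; corrector assay measuring rescue of mutant channel to the surface after 24 h compound exposure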
dFosB act-2: enhances mouse delta FosB homodimer binding to DNA; purified delta FosB, TAMRA-CDK5 oligo fluorescence polarization; normalised: neutral wells 0, positive control 100; 2,400 tested, under 10 active; activation, % at 24.9 µM; shares compounds with dFosB act-1; AID 588690;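 active = highest replicate activation at or above 34% and every replicate reaching that threshold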;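 also: higher polarization means more probe DNA bound by delta FosB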
Numbers without * were called inactive; · = not tested or not shown.

SMILES | dFosB act-1 | FGF22 binding | S100A4 MyoIIA | CFTR F508del cor | dFosB act-2
COc1ccc2c(c1OC)C(=O)OC2C1c2c(cc3c(c2OC)OCO3)CCN1C (configuration not stated) | 0.1 | 0.0 | -11.7 | -3.4 | ·
CS(=O)(=O)NNC(=O)c1csc(Cc2c(Cl)sc3ccc(Cl)cc23)n1 | 36.4* | -0.1 | -6.9 | 3.8 | -0.7
O=C(CSc1nnc(Cc2cc(=O)[nH]c(=O)[nH]2)n1-c1ccccc1)N1CCCc2ccccc21 | -5.0 | · | · | · | ·
O=[N+]([O-])c1ccccc1OCCOc1ccccc1[N+](=O)[O-] | 23.2* | · | -3.5 | -1.4 | 0.6
CC(C)C[C@H](NC(=O)[C@@H]1Cc2ccccc2CN1)C(=O)Nc1ccc(C(C)C)cc1 | 23.3* | -0.1 | -6.8 | 0.3 | -2.1
COc1cccc(/C=C2/Sc3ccc(C(=O)NCCCN4CCCC4)cc3NC2=O)c1 | 36.5* | -0.3 | 4.7 | 4.1 | 4.4
O=c1[nH]c(/C=C/c2cccc3ccccc23)nc2ccccc12 | 25.5* | 0.0 | 4.7 | 1.8 | -1.5
COc1ccc(Cl)cc1NC(=O)c1[nH]c(C)c(C(C)=O)c1C | 35.5* | -0.1 | -2.9 | 2.9 | 3.7
CCN(CC(=O)Nc1ccc(NC(C)=O)cc1)C(=O)/C=C/c1cn(-c2ccccc2)nc1-c1ccc(C)cc1 | 7.4 | -0.1 | -0.6 | 0.8 | ·
COc1ccc2c3c([nH]c2c1)[C@H](CO)N(C(=O)NC1CCCC1)CC31CCN(C(=O)Nc2cccc(F)c2)CC1 | · | -0.1 | 2.7 | 0.5 | ·
COc1ccccc1NC(=O)CSc1nc2n[nH]c(C)c2c(=N)n1-c1ccccc1Cl | 53.1* | · | · | · | -1.9
O=[N+]([O-])c1ccc(N2CCNCC2)cc1Sc1nc2ccccc2[nH]1 | 13.9 | · | · | · | ·
C[C@H](CO)N1C[C@H](C)[C@H](CN(C)C(=O)Nc2ccc(F)cc2)Oc2ccc(NS(C)(=O)=O)cc2CC1=O | · | -0.1 | 8.9 | -2.2 | ·
CN(C)c1nc(NCc2ccccc2)nc(N/N=C/c2ccc(Cl)cc2Cl)n1 | 17.4* | · | · | · | 5.0
COc1cccc(CC(=O)n2nc(N)c3cc4ccc(OC)cc4nc32)c1 | 32.2* | 0.2 | -3.1 | 1.5 | 4.5
Cc1cc(C)nc(N2CCCC(C(=O)Nc3ccc4c(c3)OCO4)C2)n1 (configuration not stated) | -0.1 | · | · | · | ·
CC(=O)N(C)C[C@@H]1Oc2cc(-c3cccnc3)ccc2S(=O)(=O)N([C@@H](C)CO)C[C@@H]1C | · | -0.1 | -6.9 | · | ·
Cc1cc(Nc2ccc3c(c2)OCCO3)c2cccc(C)c2n1 | 30.6* | · | · | · | 6.1
Nc1nc(SCC(=O)Nc2ccc(F)cc2)[nH]c(=O)c1NC(=O)c1ccc(F)c(F)c1 | 26.6* | 0.0 | 1.3 | -3.7 | -0.7
COc1ccc2c3c(n(C)c2c1)[C@@H](CO)N(C(=O)Nc1ccccc1F)CC31CCN(C(C)=O)CC1 | · | 0.3 | 2.0 | 1.8 | ·
COc1ccc(-c2cnc3c(c2)C(=O)N([C@H](C)CO)C[C@H](C)[C@@H](CN(C)C(=O)Cc2ccccn2)O3)cc1 | · | -0.1 | -1.1 | -2.1 | ·
Cc1cc(C)c2oc(C(=O)NCCc3ccc(S(N)(=O)=O)cc3)cc(=O)c2c1 | 41.0* | 41.5 | -0.7 | 3.0 | -2.4
CCCC(=O)Nc1ccc2c(c1)C(=O)N(C)C[C@H](OC)[C@H](C)CN(C(=O)c1cnccn1)[C@@H](C)CO2 | · | 0.1 | -9.0 | 2.4 | ·
COC(=O)c1ccc(NC(=O)c2cccc(NC(=O)c3ccco3)c2)cc1 | 16.9* | 0.0 | -1.2 | 1.8 | 4.0
CCCC(=O)Nc1ccc2c(c1)C(=O)N(C)C[C@@H](OC)[C@@H](C)CN(Cc1ccccn1)[C@@H](C)CO2 | · | 0.1 | 11.6 | -1.3 | ·
Oc1ccc(Cl)cc1-c1cc(-c2cccc(Br)c2)n[nH]1 | 45.7* | · | · | · | -0.5
CCN(CC)CCCNC(=O)c1ccc2c3n(nc2c1)-c1ccc(Cl)cc1CO3 | 33.6* | -0.4 | 3.2 | 1.4 | -2.5
COc1ccc(Cc2noc(-c3ccccc3)n2)cc1OC | -1.5 | 1.0 | 3.1 | -2.3 | ·
C[C@H](CO)N1C[C@H](C)[C@@H](CN(C)CC2CC2)OCCCC[C@H](C)Oc2ccc(NS(=O)(=O)c3ccccc3)cc2C1=O | · | 0.0 | 11.4 | 1.4 | ·
Cn1nc(-c2ccc(C(=O)Nc3cccc(Cl)c3)cc2)c2ccccc2c1=O | 40.2* | · | · | · | 0.8
